# ChEMBL document CHEMBL1123302, “Antagonists of substance P. Further modifications of substance P antagonists obtained by replacing either positions 7, 9 or 7, 8 and 11 of SP with D-amino acid residues” (J Med Chem, 1986)
# Assays:
# [1] = target: Substance-P receptor (Cavia porcellus) (UniProt P30547); assay: Antagonistic activity against Substance P receptor in guinea pig ileum at concentration of 1 uM.; format: functional, tissue-based
# Method in brief: (§1)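 Distal ileum from Dunkin-Hartley guinea pigs (300-350 g, both sexes), held in a 5-mL bath of Krebs solution at 37 °C gassed with 95% O2/5% CO2. Agonist dose-response curves ran on a 3-min cycle with 1-min contact, then washout. Dose ratio = agonist EC50 with antagonist / EC50 alone. At least two preparations per compound; ratios below two were taken as insignificant.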
# [2] = target: Metabotropic glutamate receptor 3 (Rattus norvegicus) (UniProt P31422); assay: Antagonistic activity against Glutamate receptor in rat spinal cord at concentration of 21 uM.; format: functional, tissue-based
# Metabotropic glutamate receptor 3 (Rattus norvegicus), sequence (P31422 23-879 limits assumed): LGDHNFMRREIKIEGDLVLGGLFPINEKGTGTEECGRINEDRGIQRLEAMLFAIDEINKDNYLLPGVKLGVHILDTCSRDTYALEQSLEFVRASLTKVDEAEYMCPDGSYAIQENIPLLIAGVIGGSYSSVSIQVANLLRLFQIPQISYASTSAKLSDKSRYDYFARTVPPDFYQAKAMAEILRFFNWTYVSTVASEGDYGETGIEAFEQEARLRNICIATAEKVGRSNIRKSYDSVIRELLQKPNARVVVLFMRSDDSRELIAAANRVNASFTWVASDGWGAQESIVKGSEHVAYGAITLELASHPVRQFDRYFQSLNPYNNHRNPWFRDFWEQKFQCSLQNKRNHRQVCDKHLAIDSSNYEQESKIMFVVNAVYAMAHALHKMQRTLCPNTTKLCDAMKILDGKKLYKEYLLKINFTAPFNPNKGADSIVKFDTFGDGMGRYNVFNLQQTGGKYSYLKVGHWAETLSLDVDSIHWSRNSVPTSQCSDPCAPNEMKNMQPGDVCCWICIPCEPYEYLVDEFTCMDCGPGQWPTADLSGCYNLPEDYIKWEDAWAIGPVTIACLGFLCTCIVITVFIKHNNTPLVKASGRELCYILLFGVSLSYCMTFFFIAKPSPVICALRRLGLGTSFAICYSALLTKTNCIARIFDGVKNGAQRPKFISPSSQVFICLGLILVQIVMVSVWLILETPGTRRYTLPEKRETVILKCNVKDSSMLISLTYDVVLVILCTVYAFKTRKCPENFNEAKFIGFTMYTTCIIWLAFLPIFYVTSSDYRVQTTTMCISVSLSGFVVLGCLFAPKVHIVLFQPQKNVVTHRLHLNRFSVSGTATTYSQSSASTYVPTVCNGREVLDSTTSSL
# Method in brief: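 Neonatal rat spinal cord, hemisected sagittally, superfused at 1 mL/min with oxygenated Krebs-Henseleit medium containing 0.5% urethane at room temperature. Agonists were given in 2-mL doses in the superfusate. Antagonist was superfused continuously for at least 15 min before agonist retesting. Read-out was ventral root depolarization (DC potential, ventral root vs cord body), measured as amplitude and area of response.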
# [3] = target: Substance-P receptor (Cavia porcellus) (UniProt P30547); assay: Antagonistic activity against Substance P(6-11) receptor in guinea pig ileum at concentration of 4.5 uM.; format: functional, tissue-based; method in brief: as §1
# [4] = target: Substance-P receptor (Rattus norvegicus) (UniProt P14600); assay: Antagonistic activity against Substance P receptor in rat spinal cord at concentration of 21 uM.
# Substance-P receptor (Rattus norvegicus), sequence (P14600 whole entry, looked up): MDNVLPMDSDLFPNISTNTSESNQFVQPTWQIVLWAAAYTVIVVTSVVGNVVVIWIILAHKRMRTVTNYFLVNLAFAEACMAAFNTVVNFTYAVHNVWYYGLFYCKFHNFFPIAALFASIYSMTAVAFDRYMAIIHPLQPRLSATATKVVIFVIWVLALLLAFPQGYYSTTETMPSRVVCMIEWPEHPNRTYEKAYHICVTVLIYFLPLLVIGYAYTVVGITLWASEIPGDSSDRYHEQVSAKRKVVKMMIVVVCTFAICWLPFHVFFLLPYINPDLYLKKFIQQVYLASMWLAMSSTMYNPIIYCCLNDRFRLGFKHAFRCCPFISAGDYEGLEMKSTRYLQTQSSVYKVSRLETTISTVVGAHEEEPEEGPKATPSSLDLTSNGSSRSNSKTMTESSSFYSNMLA
# [5] = target: Substance-P receptor (Rattus norvegicus) (UniProt P14600); assay: Antagonistic activity against Substance P(6-11) receptor in rat spinal cord at concentration of 43 uM.
# [6] = target: Substance-P receptor (Cavia porcellus) (UniProt P30547); assay: Antagonistic activity against Substance P(6-11) receptor in guinea pig ileum at concentration of 1 uM.; format: functional, tissue-based; method in brief: as §1
# Substance-P receptor = Substance-P receptor (Rattus norvegicus, UniProt P14600); assay: Compound was evaluated for the histamine releasing activity of the Substance P from isolated rat peritoneal mast cells using the procedure of Fretwell et al; format: functional, cell-based
# Substance-P receptor, sequence (P14600 whole entry): as the sequence (P14600 whole entry, looked up) above
# Method in brief: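 Histamine release from isolated rat peritoneal mast cells, method of Fretwell et al. Dose-response curves were built over a range of concentrations, and EC50 values were calculated from the curves.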
# [7] = target: Substance-P receptor (Rattus norvegicus) (UniProt P14600); assay: Antagonistic activity against Substance P receptor in rat spinal cord at concentration of 43 uM.
# [8] = target: Substance-P receptor (Rattus norvegicus) (UniProt P14600); assay: Antagonistic activity against Substance P(6-11) receptor in rat spinal cord at concentration of 21 uM.
# [9] = target: Substance-P receptor (Cavia porcellus) (UniProt P30547); assay: Antagonistic activity against Substance P receptor in guinea pig ileum at concentration of 4.5 uM.; format: functional, tissue-based; method in brief: as §1
# Substance-P receptor (Cavia porcellus), sequence (P30547 whole entry): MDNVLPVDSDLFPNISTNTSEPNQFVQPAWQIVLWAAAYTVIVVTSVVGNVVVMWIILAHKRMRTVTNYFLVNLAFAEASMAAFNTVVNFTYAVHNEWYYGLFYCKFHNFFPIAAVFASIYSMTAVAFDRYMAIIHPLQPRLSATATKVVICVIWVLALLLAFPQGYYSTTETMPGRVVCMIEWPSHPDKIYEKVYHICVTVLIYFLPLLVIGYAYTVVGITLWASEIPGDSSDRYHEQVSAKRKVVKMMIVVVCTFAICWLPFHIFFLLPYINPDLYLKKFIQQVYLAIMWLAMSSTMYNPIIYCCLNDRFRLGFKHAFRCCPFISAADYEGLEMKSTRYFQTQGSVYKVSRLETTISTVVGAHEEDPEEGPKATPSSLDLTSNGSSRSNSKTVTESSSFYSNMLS
compound,measurement,setting,value
COC(=O)[C@H](CCSC)NC(=O)[C@H](CC(C)C)NC(=O)[C@@H](Cc1c[nH]c2ccccc12)NC(=O)[C@H](Cc1ccccc1)NC(=O)[C@@H](Cc1ccccc1)NC(=O)[C@H](CCCCNC(=O)OCc1ccccc1)NC(=O)[C@H](CC(N)=O)NC(=O)[C@@H]1CCCN1C(=O)[C@H](CCCCNC(=O)OCc1ccccc1)NC(=O)[C@@H]1CCCN1C(=O)[C@H](CCCN=C(N)N)NC(=O)OCc1ccccc1,Activity,[1],5 dose ratio
same,Change in amplitude response,[2],-15%
same,Activity,[3],10.8 dose ratio
same,Change in amplitude response,[4],17%
same,Change in amplitude response,[5],-54%
same,Activity,[6],9.3 dose ratio
same,IC50,Substance-P receptor,> 500 µM
same,Change in amplitude response,[7],0%
same,Change in amplitude response,[8],-44%
same,Activity,[9],11.4 dose ratio
